# According to ChEMBL document CHEMBL4028851, “Discovery of Potent Small-Molecule Inhibitors of Ubiquitin-Conjugating Enzyme UbcH5c from α-Santonin Derivatives” (J Med Chem, 2017):
# Active and inactive are the calls of the source. No cut-off for these calls is given here.
# Assays:
# [1] = molecular target: Ubiquitin-conjugating enzyme E2 D3 (Mus musculus) (UniProt P61079); assay: Inhibition of UbcH5c in mouse b.End3 cells assessed as decrease in TNF-alpha-mediated IkB-alpha phosphorylation preincubated for 2 hrs followed by TNF-alpha stimulation for 20 mins by Western blot analysis; format: cell-based
# Chain of Ubiquitin-conjugating enzyme E2 D3 (Mus musculus) (P61079 whole entry, looked up): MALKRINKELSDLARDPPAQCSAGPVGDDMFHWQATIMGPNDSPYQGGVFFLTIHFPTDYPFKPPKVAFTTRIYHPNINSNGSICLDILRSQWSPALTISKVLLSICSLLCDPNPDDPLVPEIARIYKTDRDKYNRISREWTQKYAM
# Method in brief: (§1)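 bEnd.3 cells (DMEM, 10% FBS) were pretreated with compound at 2.5, 5 or 10 µM for 2 h, then stimulated with 20 ng/mL TNF-α (15 min in the methods, 20 min in the legend). Lysates were run on 10% SDS-PAGE and immunoblotted for phospho-IκBα, IκBα, phospho-p65 and p65, with GAPDH as loading control.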
# [2] = molecular target: Ubiquitin-conjugating enzyme E2 D3 (Mus musculus) (UniProt P61079); assay: Inhibition of UbcH5c in mouse b.End3 cells assessed as decrease in TNF-alpha-mediated IkB-alpha degradation preincubated for 2 hrs followed by TNF-alpha stimulation for 20 mins by Western blot analysis; format: cell-based; method in brief: as §1
# [3] = molecular target: Ubiquitin-conjugating enzyme E2 D3 (Mus musculus) (UniProt P61079); assay: Inhibition of UbcH5c in mouse b.End3 cells assessed as decrease in TNF-alpha-mediated p65 phosphorylation preincubated for 2 hrs followed by TNF-alpha stimulation for 20 mins by Western blot analysis; format: cell-based; method in brief: as §1
# [4] = molecular target: Ubiquitin-conjugating enzyme E2 D3 (Mus musculus) (UniProt P61079); assay: Inhibition of UbcH5c in mouse b.End3 cells assessed as decrease in TNF-alpha-mediated IkB-alpha phosphorylation at 10 uM preincubated for 2 hrs followed by TNF-alpha stimulation for 20 mins by Western blot analysis; format: cell-based; method in brief: as §1
# in vitro = details: human, HEK-293T cells
# [5] = molecular target: Ubiquitin-conjugating enzyme E2 D3 (Mus musculus) (UniProt P61079); assay: Inhibition of UbcH5c in mouse b.End3 cells assessed as decrease in TNF-alpha-mediated IkB-alpha degradation at 10 uM preincubated for 2 hrs followed by TNF-alpha stimulation for 15 mins by Western blot analysis
# [6] = molecular target: T1, Ubiquitin-conjugating enzyme E2 D3 (Homo sapiens, UniProt P61077); assay: Inhibition of UbcH5c (unknown origin) at 1 uM preincubated for 15 mins followed by E1, Ub and ATP addition measured after 40 mins by Western blot analysis
# T1 sequence (P61077 whole entry, looked up): as the sequence (P61079 whole entry, looked up) above
# [7] = molecular target: T1, Ubiquitin-conjugating enzyme E2 D3; assay: Binding affinity to human recombinant UbcH5c by SPR analysis
inhibition [4],inhibition [5],inhibition [6],SMILES,cytotoxicity at 5 µM (in vitro) [%],also measured
Active,Active,–,C=C1C(=O)O[C@@H]2C3[C@@H](C)[C@@H](OC(=O)c4cccc(I)c4)CC[C@]3(C)CC[C@@H]12 (some centres not stated),< 20,inhibition [1]: Dose-dependent effect; inhibition [2]: Dose-dependent effect; inhibition [3]: Dose-dependent effect
–,–,inactive,C=C1C(=O)O[C@@H]2C3[C@@H](C)[C@@H](OC(=O)CC)CC[C@]3(C)CC[C@@H]12 (some centres not stated),–,–
–,–,–,C=C1C(=O)O[C@H]2c3c(C)c(OC(=O)/C=C/c4ccc(OC(F)(F)F)cc4)cc(C)c3CC[C@@H]12,< 20,–
Active,Active,–,C=C1C(=O)O[C@@H]2C3=C(C)[C@@H](OC(=O)c4ccccc4)CC3[C@](C)(OC(C)=O)CC[C@@H]12 (some centres not stated),< 20,inhibition [1]: Dose-dependent effect; inhibition [2]: Dose-dependent effect; inhibition [3]: Dose-dependent effect
–,–,–,C=C1C(=O)O[C@H]2c3c(C)c(OC(=O)c4cccnc4)cc(C)c3CC[C@@H]12,< 20,–
–,–,–,C=C1C(=O)O[C@@H]2C3=C(C)[C@@H](OC(=O)/C=C/c4ccc(OCCC)cc4)CC3[C@](C)(OC(C)=O)CC[C@@H]12 (some centres not stated),< 20,–
Active,Active,–,C=C1C(=O)O[C@H]2c3c(C)c(OC(=O)/C=C/c4cccnc4)cc(C)c3CC[C@@H]12,< 20,inhibition [1]: Dose-dependent effect; inhibition [2]: Dose-dependent effect; inhibition [3]: Dose-dependent effect
–,–,–,C=C1C(=O)O[C@H]2c3c(C)c(OCc4ccccc4C(F)(F)F)cc(C)c3CC[C@@H]12,< 20,–
–,–,inactive,C=C1C(=O)O[C@@H]2C3[C@@H](C)[C@@H](OC(=O)CCCC)CC[C@]3(C)CC[C@@H]12 (some centres not stated),–,–
–,–,inactive,C=C1C(=O)O[C@@H]2C3[C@@H](C)[C@@H](OC(=O)C4CCCCC4)CC[C@]3(C)CC[C@@H]12 (some centres not stated),–,–
–,–,inactive,C=C1C(=O)O[C@@H]2C3[C@@H](C)[C@@H](OC(=O)C4CCCC4)CC[C@]3(C)CC[C@@H]12 (some centres not stated),–,–
–,–,–,C=C1C(=O)O[C@@H]2C3[C@@H](C)[C@@H](OC(=O)c4ccco4)CC[C@]3(C)CC[C@@H]12 (some centres not stated),< 20,–
Active,Active,–,C=C1C(=O)O[C@@H]2C3=C(C)[C@@H](OC(=O)c4ccc(Cl)cc4)CC3[C@](C)(OC(C)=O)CC[C@@H]12 (some centres not stated),< 20,inhibition [1]: Dose-dependent effect; inhibition [2]: Dose-dependent effect; inhibition [3]: Dose-dependent effect
Active,Active,–,C=C1C(=O)O[C@@H]2C[C@]3(C)C(=C[C@H]12)[C@@H](C)CC[C@H]3O,–,Kd [7]: 2580 nM
–,–,inactive,C=C1C(=O)O[C@@H]2C3[C@@H](C)[C@@H](OC(=O)CCC)CC[C@]3(C)CC[C@@H]12 (some centres not stated),–,–
–,–,–,C=C1C(=O)O[C@H]2c3c(C)c(OC(=O)/C=C/c4cccs4)cc(C)c3CC[C@@H]12,< 20,–
–,–,–,C=C1C(=O)O[C@@H]2C3=C(C)[C@@H](OC(=O)c4ccc(C)cc4)CC3[C@](C)(OC(C)=O)CC[C@@H]12 (some centres not stated),< 20,–
Active,Active,–,C=C1C(=O)O[C@@H]2C3[C@@H](C)[C@@H](OC(=O)c4ccc(I)cc4)CC[C@]3(C)CC[C@@H]12 (some centres not stated),< 20,inhibition [1]: Dose-dependent effect; inhibition [2]: Dose-dependent effect; inhibition [3]: Dose-dependent effect
–,–,inactive,C=C1C(=O)O[C@@H]2C3[C@@H](C)[C@@H](OC(C)=O)CC[C@]3(C)CC[C@@H]12 (some centres not stated),–,–
–,–,–,C=C1C(=O)O[C@H]2c3c(C)c(OCc4ccc(OC(F)(F)F)cc4)cc(C)c3CC[C@@H]12,< 20,–
